Measurements reported in ChEMBL document CHEMBL1138485, “Discovery of inducible nitric oxide synthase (iNOS) inhibitor development candidate KD7332, part 1: Identification of a novel, potent, and selective series of quinolinone iNOS dimerization inhibitors that are orally active in rodent pain models” (J Med Chem, 2009).

Assays:
Cytochrome P450 3A4 = Cytochrome P450 3A4 (Homo sapiens, UniProt P08684); test: Inhibition of CYP3A4; format: ADME
Nitric oxide synthase 3 = molecular target: T1, Nitric oxide synthase 3 (Homo sapiens, UniProt P29474); test: Inhibition of human eNOS expressed in HEK293 cells assessed as NO production by transient transfection assay; format: cell-based
T1 sequence (P29474 whole entry): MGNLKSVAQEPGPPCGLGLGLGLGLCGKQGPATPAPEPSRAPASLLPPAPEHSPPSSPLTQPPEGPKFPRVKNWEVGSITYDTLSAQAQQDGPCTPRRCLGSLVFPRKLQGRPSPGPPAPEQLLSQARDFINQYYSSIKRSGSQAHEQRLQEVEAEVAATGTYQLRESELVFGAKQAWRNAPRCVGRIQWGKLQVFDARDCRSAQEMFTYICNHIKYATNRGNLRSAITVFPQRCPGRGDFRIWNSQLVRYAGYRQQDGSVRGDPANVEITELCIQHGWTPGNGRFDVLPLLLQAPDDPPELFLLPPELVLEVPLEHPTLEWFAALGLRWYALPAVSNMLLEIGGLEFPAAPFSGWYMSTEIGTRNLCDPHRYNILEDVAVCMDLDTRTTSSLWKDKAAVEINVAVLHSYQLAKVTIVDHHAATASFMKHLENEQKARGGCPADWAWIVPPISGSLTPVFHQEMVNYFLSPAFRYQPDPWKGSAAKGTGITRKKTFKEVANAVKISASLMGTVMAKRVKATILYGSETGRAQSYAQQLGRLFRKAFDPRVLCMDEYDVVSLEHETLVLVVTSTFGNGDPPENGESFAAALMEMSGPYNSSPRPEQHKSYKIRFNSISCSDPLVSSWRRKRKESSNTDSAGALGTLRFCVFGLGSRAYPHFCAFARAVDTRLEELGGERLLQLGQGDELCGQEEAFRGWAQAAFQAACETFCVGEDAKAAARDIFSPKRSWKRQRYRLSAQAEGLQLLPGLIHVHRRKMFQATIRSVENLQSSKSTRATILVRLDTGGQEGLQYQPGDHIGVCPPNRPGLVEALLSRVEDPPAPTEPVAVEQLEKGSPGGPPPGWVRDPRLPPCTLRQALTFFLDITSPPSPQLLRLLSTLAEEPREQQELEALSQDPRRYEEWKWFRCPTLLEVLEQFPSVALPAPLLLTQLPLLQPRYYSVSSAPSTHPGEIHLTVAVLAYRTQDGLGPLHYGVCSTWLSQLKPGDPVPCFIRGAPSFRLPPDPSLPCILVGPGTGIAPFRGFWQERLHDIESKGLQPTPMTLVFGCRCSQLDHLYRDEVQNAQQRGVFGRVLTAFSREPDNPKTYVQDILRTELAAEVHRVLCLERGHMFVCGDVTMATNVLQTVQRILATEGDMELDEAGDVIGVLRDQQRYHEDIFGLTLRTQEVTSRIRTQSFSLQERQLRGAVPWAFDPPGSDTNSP
Summary of the method: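 HEK293 cells grown to ~70% confluence in DMEM/10% FBS with pen/strep, transfected with 15 µg human eNOS plasmid plus Fugene 6 (3:1 µL:µg), 4 h at 37 °C, 10% CO2. Cells replated at 5 × 10⁵/mL, compound added at once, 24 h incubation, then A23187 (83 nM final). After 18 h, NO read by DAN fluorescence.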

Nitric oxide synthase 1 = Nitric oxide synthase 1 (Homo sapiens, UniProt P29475); test: Inhibition of human nNOS expressed in HEK293 cells assessed as NO production by transient transfection assay; format: cell-based
[1] = molecular target: Nitric oxide synthase, inducible (Homo sapiens, UniProt P35228); test: Inhibition of human iNOS expressed in HEK293 cells assessed as NO production by transient transfection assay; format: cell-based
Summary of the method: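 HEK293 cells grown to ~70% confluence in DMEM/10% FBS with pen/strep. Cells transiently transfected with 10 µg human or murine iNOS plasmid (Fugene 6), 4 h at 37 °C, 10% CO2. Trypsinized, plated at 5 × 10⁵ cells/mL and dosed at once; 1400W 100 µM final as positive control. After 18 h, NO read as DAN fluorescence (10 µg/mL, 20 min RT, then NaOH). EC50 from 3 runs, 10-point curves, n = 8/point.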

Cytochrome P450 2D6 = Cytochrome P450 2D6 (Homo sapiens, UniProt P10635); test: Inhibition of CYP2D6; format: ADME
[2] = Drug level in LPS-challenged BALB/c mouse plasma at 30 mg/kg, po after 6 hrs; format: ADME, organism-based; parameters: dose 30 mg/kg, route oral
Summary of the method: (§1)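 Male Balb/c mice were dosed by oral gavage (90% PEG/5% Tween 80/5% PVP + 90% CMC (0.5% w/v)) at t = 0 h, 30 mg/kg for single-dose lines. LPS 10 mg/kg ip in 0.9% NaCl followed immediately. At 6 h, EDTA plasma was taken for nitrate and drug levels. Nitrate reduction is relative to vehicle; ED50 came from full oral dose-response.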

Cytochrome P450 2C19 = Cytochrome P450 2C19 (Homo sapiens, UniProt P33261); test: Inhibition of CYP2C19; format: ADME
Mus musculus = test: Reduction of plasma nitrate level in LPS-challenged BALB/c mouse at 30 mg/kg, po; format: functional; parameters: scale not given: the % may be the effect or the level left; summary of the method: as §1
Cytochrome P450 1A2 = molecular target: T2, Cytochrome P450 1A2 (Homo sapiens, UniProt P05177); test: Inhibition of CYP1A2; format: ADME
T2 sequence (P05177 whole entry): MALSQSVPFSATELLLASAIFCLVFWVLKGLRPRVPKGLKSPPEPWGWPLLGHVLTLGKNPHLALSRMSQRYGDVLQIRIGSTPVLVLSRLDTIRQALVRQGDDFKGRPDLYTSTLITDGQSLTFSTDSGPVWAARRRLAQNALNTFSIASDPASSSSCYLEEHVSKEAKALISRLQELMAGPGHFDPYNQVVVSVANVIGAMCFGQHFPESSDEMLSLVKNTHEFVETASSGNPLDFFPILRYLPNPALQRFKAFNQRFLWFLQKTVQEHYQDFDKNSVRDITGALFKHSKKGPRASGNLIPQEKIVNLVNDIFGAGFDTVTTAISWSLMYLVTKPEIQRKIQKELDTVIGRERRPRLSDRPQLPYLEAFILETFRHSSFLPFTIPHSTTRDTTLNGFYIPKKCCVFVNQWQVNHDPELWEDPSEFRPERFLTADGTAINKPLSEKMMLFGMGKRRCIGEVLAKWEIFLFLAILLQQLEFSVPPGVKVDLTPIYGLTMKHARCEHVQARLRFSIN

Chain of Cytochrome P450 2D6 (P10635 whole entry): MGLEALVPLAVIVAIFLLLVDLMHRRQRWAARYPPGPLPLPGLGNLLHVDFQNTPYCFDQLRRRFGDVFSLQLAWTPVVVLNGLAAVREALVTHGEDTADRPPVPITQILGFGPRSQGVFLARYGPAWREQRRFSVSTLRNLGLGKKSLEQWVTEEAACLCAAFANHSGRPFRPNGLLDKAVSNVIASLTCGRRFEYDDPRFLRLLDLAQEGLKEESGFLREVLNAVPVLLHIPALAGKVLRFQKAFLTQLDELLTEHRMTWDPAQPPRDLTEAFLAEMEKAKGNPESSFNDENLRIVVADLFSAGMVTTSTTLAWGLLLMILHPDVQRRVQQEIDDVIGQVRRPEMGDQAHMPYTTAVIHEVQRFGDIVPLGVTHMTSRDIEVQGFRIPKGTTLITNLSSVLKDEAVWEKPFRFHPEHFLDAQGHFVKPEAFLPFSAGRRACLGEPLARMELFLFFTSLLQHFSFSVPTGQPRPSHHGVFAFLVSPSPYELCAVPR
Chain of Nitric oxide synthase 1 (P29475 whole entry): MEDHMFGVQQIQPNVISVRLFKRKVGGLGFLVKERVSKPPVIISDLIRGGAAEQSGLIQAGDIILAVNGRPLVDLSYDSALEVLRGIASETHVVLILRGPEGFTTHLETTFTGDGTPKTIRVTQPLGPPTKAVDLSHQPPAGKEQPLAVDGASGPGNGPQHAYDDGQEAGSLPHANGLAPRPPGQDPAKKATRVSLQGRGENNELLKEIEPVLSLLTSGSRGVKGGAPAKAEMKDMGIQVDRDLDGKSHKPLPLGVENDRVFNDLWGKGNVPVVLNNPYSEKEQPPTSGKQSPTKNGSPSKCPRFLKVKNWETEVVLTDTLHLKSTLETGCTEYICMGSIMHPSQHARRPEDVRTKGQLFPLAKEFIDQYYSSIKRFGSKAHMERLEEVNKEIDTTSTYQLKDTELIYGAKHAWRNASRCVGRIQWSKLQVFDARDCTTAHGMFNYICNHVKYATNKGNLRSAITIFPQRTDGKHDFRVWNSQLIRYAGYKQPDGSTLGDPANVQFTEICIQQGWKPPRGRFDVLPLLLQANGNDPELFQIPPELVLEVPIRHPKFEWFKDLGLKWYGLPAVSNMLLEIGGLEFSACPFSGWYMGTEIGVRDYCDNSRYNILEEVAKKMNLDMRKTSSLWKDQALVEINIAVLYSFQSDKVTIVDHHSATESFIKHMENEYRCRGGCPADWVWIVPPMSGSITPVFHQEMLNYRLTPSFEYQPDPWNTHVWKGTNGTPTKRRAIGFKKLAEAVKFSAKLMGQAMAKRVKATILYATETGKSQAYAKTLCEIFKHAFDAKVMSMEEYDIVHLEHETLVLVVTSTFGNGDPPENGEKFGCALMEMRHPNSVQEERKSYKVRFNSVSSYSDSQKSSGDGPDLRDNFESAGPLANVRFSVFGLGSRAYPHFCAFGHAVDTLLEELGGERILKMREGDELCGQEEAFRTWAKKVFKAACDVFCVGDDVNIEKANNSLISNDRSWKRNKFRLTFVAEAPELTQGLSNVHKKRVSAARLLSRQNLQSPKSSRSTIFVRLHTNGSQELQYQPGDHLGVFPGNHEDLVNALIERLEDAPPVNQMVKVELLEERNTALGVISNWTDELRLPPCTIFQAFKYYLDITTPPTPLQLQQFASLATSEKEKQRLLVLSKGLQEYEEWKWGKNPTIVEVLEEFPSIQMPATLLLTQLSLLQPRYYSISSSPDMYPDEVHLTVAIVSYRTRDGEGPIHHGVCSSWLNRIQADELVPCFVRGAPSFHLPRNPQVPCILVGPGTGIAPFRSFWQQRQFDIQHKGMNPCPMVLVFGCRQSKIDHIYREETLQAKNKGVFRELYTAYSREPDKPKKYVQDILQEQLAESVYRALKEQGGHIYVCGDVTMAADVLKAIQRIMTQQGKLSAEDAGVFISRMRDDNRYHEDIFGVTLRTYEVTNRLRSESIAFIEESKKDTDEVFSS
Chain of Nitric oxide synthase, inducible (P35228 whole entry): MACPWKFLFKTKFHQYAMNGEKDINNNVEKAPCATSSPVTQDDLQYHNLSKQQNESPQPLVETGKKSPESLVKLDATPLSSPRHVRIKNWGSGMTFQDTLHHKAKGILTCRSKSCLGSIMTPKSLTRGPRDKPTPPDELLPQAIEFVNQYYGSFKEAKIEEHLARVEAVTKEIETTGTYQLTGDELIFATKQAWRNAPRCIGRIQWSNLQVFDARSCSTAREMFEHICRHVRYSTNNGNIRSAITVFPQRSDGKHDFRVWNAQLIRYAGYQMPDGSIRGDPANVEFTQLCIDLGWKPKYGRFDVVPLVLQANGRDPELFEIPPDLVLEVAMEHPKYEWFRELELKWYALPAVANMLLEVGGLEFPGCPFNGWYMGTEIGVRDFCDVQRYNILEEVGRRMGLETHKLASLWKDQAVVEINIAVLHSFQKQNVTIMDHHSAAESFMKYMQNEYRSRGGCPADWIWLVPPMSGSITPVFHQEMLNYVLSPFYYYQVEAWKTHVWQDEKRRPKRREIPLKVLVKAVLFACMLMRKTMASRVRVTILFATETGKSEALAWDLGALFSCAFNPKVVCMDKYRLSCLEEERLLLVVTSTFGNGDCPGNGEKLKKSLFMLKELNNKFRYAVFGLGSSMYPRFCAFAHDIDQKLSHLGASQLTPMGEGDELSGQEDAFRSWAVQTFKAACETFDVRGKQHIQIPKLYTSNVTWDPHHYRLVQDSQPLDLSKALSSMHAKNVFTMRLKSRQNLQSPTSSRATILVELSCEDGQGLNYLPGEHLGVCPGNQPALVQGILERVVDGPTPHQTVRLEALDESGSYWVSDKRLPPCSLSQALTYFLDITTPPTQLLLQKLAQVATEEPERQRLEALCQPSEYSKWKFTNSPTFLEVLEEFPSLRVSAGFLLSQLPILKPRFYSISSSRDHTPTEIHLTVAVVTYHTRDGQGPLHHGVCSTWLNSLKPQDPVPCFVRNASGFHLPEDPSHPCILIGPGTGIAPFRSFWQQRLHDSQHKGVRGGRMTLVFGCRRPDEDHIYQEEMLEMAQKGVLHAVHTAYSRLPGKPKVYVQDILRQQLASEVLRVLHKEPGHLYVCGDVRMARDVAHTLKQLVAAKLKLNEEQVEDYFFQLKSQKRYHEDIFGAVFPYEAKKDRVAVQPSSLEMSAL
Chain of Cytochrome P450 2C19 (P33261 whole entry): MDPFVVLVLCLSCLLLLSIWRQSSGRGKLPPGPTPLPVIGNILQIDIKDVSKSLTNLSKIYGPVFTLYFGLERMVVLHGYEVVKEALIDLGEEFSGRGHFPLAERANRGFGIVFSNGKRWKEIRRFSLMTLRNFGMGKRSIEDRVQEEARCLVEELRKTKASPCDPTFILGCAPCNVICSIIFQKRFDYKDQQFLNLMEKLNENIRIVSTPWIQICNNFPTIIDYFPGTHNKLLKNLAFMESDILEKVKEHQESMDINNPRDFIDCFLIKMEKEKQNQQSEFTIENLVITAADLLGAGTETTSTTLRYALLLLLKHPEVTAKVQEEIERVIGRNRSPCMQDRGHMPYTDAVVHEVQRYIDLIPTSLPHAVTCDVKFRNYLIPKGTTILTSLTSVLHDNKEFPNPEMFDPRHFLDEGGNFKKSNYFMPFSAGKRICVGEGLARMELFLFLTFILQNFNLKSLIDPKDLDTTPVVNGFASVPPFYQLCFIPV
Chain of Cytochrome P450 3A4 (P08684 whole entry): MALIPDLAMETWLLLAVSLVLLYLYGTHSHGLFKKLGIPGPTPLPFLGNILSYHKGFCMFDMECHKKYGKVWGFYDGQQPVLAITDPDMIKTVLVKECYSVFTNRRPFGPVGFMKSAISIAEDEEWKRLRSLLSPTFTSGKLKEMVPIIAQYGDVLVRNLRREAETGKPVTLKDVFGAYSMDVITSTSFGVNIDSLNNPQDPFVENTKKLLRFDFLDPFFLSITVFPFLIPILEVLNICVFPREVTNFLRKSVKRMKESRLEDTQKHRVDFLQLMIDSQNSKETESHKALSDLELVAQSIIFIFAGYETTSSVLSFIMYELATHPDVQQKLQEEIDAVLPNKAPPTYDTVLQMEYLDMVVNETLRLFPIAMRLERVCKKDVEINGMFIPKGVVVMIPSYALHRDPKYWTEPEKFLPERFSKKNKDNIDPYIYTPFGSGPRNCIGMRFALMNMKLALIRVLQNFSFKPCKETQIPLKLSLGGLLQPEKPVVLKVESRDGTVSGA

Row | Compound | EC50 (Cytochrome P450 3A4) [µM] | EC50 (Nitric oxide synthase 3) [µM] | EC50 (Nitric oxide synthase 1) [µM] | EC50 [1] [µM] | EC50 (Cytochrome P450 2D6) [µM] | concentration at 6 h [2] [ng/mL] | EC50 (Cytochrome P450 2C19) [µM] | Activity (Mus musculus) [%] | EC50 (Cytochrome P450 1A2) [µM]
1 | CC1=C(C(=O)N(Cc2cc(=O)[nH]c3c(F)c(F)ccc23)c2cccc(Cl)c2)CNCC1 | 3.4 | 2.5 | 0.29 | 0.011 | > 100 | 63 | 30 | 95 | > 100
2 | Cc1ncsc1C(=O)N(Cc1cc(=O)[nH]c2c(F)c(F)ccc12)c1cccc(Cl)c1 | 4.9 | 3 | 0.12 | 0.002 | > 100 | 8 | 19 | 62 | 52
3 | Cc1ncsc1C(=O)N(Cc1c[n+]([O-])cc2c(F)c(F)ccc12)c1cccc(Cl)c1 | 1.8 | 34 | 3.2 | 0.019 | > 100 | 20 | 93 | 10 | > 100
4 | Cc1ncsc1C(=O)N(Cc1cc(=O)[nH]c2c(F)cccc12)c1cccc(Cl)c1 | 7 | 26 | 2.3 | 0.011 | > 100 | 77 | 13 | 90 | > 100
5 | Cn1cncc1C(=O)N(Cc1cc(=O)[nH]c2c(F)c(F)ccc12)c1cccc(Cl)c1 | 1.4 | 0.42 | 0.07 | 0.003 | 21 | 18 | 11 | 95 | 95
6 | CC(C)C(=O)N(Cc1cc(=O)[nH]c2c(F)cccc12)c1cccc(Cl)c1 | 7.6 | > 100 | 2.9 | 0.16 | > 100 | 21 | 42 | 6 | > 100
